The test concerns acetylated α-tubulin (AcTub) in QBI-293 cells. Description: Acetyl-tubulin assay. Type of test: cell-based. The note with it: for MT activity (AcTub increase), inactive compounds: QBI-293 cells, 1 and 10 μM; for elevation in AcTub without decrease of α-tubulin: 1 or 10 μM. The gist of the method: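 QBI-293 cells kept at 37 °C, 5% CO₂, trypsinised and plated at 6 × 10⁵ cells/well, then exposed overnight-later to vehicle (DMSO) or test compound for 4 h. Lysis in RIPA with protease inhibitors, 1 mM PMSF and 1 μM TSA; 100000g spin, 30 min, 4 °C. BCA protein, then AcTub ELISA. Fold-change versus vehicle, at least triplicate, two-tailed unpaired t test.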

The structures appear in SMILES notation.

For the compound `Fc1cc(F)c(-c2cncn2-c2ccc(Cl)cc2)c(F)c1` [Compound 25, 1-(4-Chlorophenyl)-5-(2,4,6-trifluorophenyl)-1H-imidazole], the “MT activity (AcTub increase), inactive compounds” value (shortened to “MT activity (AcTub increase)”) is reported as “do not cause a detectable increase in AcTub”.
Same read-out and setting: the value for `COc1ccc(-n2cncc2-c2c(F)cc(F)cc2F)cc1` [Compound 26, 1-(4-Methoxyphenyl)-5-(2,4,6-trifluorophenyl)-1H-imidazole] was “do not cause a detectable increase in AcTub”.
Consider `Cc1ncn(-c2ccc(Cl)cc2)c1-c1c(F)ccc(Cl)c1F` [Compound 29, 5-(3-Chloro-2,6-difluorophenyl)-1-(4-chlorophenyl)-4-methyl-1H-imidazole], for which the “elevation in AcTub without decrease of α-tubulin” value was “produce an elevation in AcTub at 1 or 10 μM without decreasing α-tubulin level”.
The same measure, in the same setting: the value for `Cc1nc(C)n(-c2ccc(Cl)cc2)c1-c1c(F)ccc(Cl)c1F` [Compound 31, 5-(3-Chloro-2,6-difluorophenyl)-1-(4-chlorophenyl)-2,4-dimethyl-1H-imidazole] was “produce an elevation in AcTub at 1 or 10 μM without decreasing α-tubulin level”; that for `Cc1ncn(-c2ccc(Cl)cc2)c1-c1c(F)ccc(F)c1F` [Compound 35, 1-(4-Chlorophenyl)-4-methyl-5-(2,3,6-trifluorophenyl)-1H-imidazole] was “produce an elevation in AcTub at 1 or 10 μM without decreasing α-tubulin level”; that for `Cc1nc(Cl)n(-c2ccc(Cl)cc2)c1-c1c(F)ccc(F)c1F` [Compound 36, 2-Chloro-1-(4-chlorophenyl)-4-methyl-5-(2,3,6-trifluorophenyl)-1H-imidazole] was “produce an elevation in AcTub at 1 or 10 μM without decreasing α-tubulin level”.
Consider `Fc1cccc(F)c1-c1cncn1-c1ccc(OC(F)(F)F)cc1` [Compound 42, 5-(2,6-Difluorophenyl)-1-(4-(trifluoromethoxy)phenyl)-1H-imidazole], for which the “MT activity (AcTub increase)” value is “do not cause a detectable increase in AcTub”.
Consider `Fc1cccc(F)c1-c1cncn1-c1ccc(Cl)cc1` [Compound 43, 1-(4-Chlorophenyl)-5-(2,6-difluorophenyl)-1H-imidazole], for which the “MT activity (AcTub increase)” value was “do not cause a detectable increase in AcTub”.
The same measure, in the same setting: to `Cc1cc(F)c(-c2cncn2-c2ccc(Cl)cc2)c(F)c1` [Compound 48, 1-(4-Chlorophenyl)-5-(2,6-difluoro-4-methylphenyl)-1H-imidazole] belongs “do not cause a detectable increase in AcTub”; to `COc1ccc(F)c(-c2cncn2-c2ccc(Cl)cc2)c1F` [Compound 49, 1-(4-Chlorophenyl)-5-(2,6-difluoro-3-methoxyphenyl)-1H-imidazole], “do not cause a detectable increase in AcTub”; to `Clc1ccc(-n2cncc2-c2ccccc2)cc1` [Compound 50, 1-(4-Chlorophenyl)-5-phenyl-1H-imidazole], “essentially devoid of MT activity”.
Still for that read-out and setting: to `Fc1cccc(F)c1-c1cncn1-c1ccccc1` [Compound 52, 5-(2,6-Difluorophenyl)-1-phenyl-1H-imidazole] belongs “do not cause a detectable increase in AcTub”.
On the same count and under the same terms, the value for `Fc1cccc(F)c1-c1cncn1-c1ccccc1Cl` [Compound 53, 1-(2-Chlorophenyl)-5-(2,6-difluorophenyl)-1H-imidazole] was “do not cause a detectable increase in AcTub”.
For the compound `Fc1cc(F)c(-c2c(Cl)ncn2-c2ccc(Cl)cc2)c(F)c1` [Compound 54, 4-Chloro-1-(4-chlorophenyl)-5-(2,4,6-trifluorophenyl)-1H-imidazole], the “elevation in AcTub without decrease of α-tubulin” value is “produce an elevation in AcTub at 1 or 10 μM without decreasing α-tubulin level”.
Same read-out and setting: the value for `COc1ccc(-n2cnc(Cl)c2-c2c(F)cc(F)cc2F)cc1` [Compound 59, 4-Chloro-1-(4-methoxyphenyl)-5-(2,4,6-trifluorophenyl)-1H-imidazole] was “produce an elevation in AcTub at 1 or 10 μM without decreasing α-tubulin level”.
On the same count and under the same terms, to `COc1ccc(-n2c(-c3c(F)cc(F)cc3F)cnc2Cl)cc1` [Compound 60, 2-Chloro-1-(4-methoxyphenyl)-5-(2,4,6-trifluorophenyl)-1H-imidazole] belongs “produce an elevation in AcTub at 1 or 10 μM without decreasing α-tubulin level”; to `Fc1ccc(Cl)c(F)c1-c1c(Cl)ncn1-c1ccc(Cl)cc1` [Compound 64, 4-Chloro-5-(3-chloro-2,6-difluorophenyl)-1-(4-chlorophenyl)-1H-imidazole], “produce an elevation in AcTub at 1 or 10 μM without decreasing α-tubulin level”.
As to `Fc1cc(-n2c(-c3c(F)ccc(F)c3F)cnc2Cl)ccc1Cl` [Compound 72, 2-Chloro-1-(4-chloro-3-fluorophenyl)-5-(2,3,6-trifluorophenyl)-1H-imidazole], the “elevation in AcTub without decrease of α-tubulin” value is listed as “produce an elevation in AcTub at 1 or 10 μM without decreasing α-tubulin level”.
The same measure, in the same setting: the value for `Cc1nc(Cl)c(-c2c(F)cc(F)cc2F)n1-c1ccc(Cl)nc1` [Compound 74, 2-Chloro-5-(4-chloro-2-methyl-5-(2,4,6-trifluorophenyl)-1H-imidazol-1-yl)pyridine] was “produce an elevation in AcTub at 1 or 10 μM without decreasing α-tubulin level”.
In the case of `Fc1ccc(-c2cnc(Cl)n2-c2ccc(Cl)cc2)cc1` [Compound 75, 2-Chloro-1-(4-chlorophenyl)-5-(4-fluorophenyl)-1H-imidazole], the “MT activity (AcTub increase)” value was “essentially devoid of MT activity”.
Regarding `Fc1ccc(-c2c(Cl)ncn2-c2ccc(Cl)cc2)cc1` [Compound 76, 4-Chloro-1-(4-chlorophenyl)-5-(4-fluorophenyl)-1H-imidazole], the “MT activity (AcTub increase)” value is given as “essentially devoid of MT activity”.
Regarding `Fc1cc(Cl)ccc1-n1cnc(Cl)c1-c1c(F)cccc1F` [Compound 78, 4-Chloro-1-(4-chloro-2-fluorophenyl)-5-(2,6-difluorophenyl)-1H-imidazole], the “elevation in AcTub without decrease of α-tubulin” value is on record as “produce an elevation in AcTub at 1 or 10 μM without decreasing α-tubulin level”.
As for `Fc1ccc(F)c(-c2c(Cl)ncn2-c2ccc(Cl)cc2)c1` [Compound 80, 4-Chloro-1-(4-chlorophenyl)-5-(2,5-difluorophenyl)-1H-imidazole], the “MT activity (AcTub increase)” value is “inactive”.
With `Fc1cccc(F)c1-c1c(Cl)ncn1-c1ccccc1Cl` [Compound 102, 4-Chloro-1-(2-chlorophenyl)-5-(2,6-difluorophenyl)-1H-imidazole], the “elevation in AcTub without decrease of α-tubulin” value is “produce an elevation in AcTub at 1 or 10 μM without decreasing α-tubulin level”.

The record behind these values is article PMC5483893 (Journal of Medicinal Chemistry, 2017).
